Laboratory results reported in ChEMBL document CHEMBL1152327, “Cucurbitane-type triterpenoids from the stems of Cucumis melo” (J Nat Prod, 2009).
Active and inactive are the calls of the source. The calls are words filed in the database; no cut-off is given here.

What was measured:
[1] = tested on: A549; test: Cytotoxicity against human A549 cells upto 10 uM after 72 hrs by SRB assay; format: functional, cell-based
How it was run: (§1)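 A549/ATCC (human non-small-cell lung) or BEL-7402 (human hepatocellular) cells plated 24 h before treatment, then continuously exposed to a range of concentrations for 72 h. Cells fixed and stained with sulforhodamine B, bound dye solubilized in 10 mM Tris, absorbance read at 565 nm. IC50 derived.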

[2] = tested on: Bel-7402; test: Cytotoxicity against human Bel7402 cells upto 10 uM after 72 hrs by SRB assay; format: functional, cell-based; how it was run: as §1
[3] = target: Signal transducer and activator of transcription 3 (Homo sapiens) (UniProt P40763); test: Inhibition of STAT3 upto 10 uM by Western blotting
How it was run: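 Phosphotyrosine Stat3 levels in treated cells, tested up to 10 µM. Cells washed in ice-cold PBS, lysed in SDS sample buffer, equal protein run on SDS-PAGE and transferred to PVDF. Blots blocked in 5% nonfat milk/TBST, then phospho-Stat3 and β-tubulin antibodies at 4 °C overnight, secondary 2 h room temperature, ECL detection. IC50 derived.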

[4] = tested on: A549; test: Cytotoxicity against human A549 cells after 72 hrs by SRB assay; format: functional, cell-based; details: A549, 72 h; how it was run: as §1
[5] = tested on: Bel-7402; test: Cytotoxicity against human Bel7402 cells after 72 hrs by SRB assay; format: functional, cell-based; details: Bel-7402, 72 h; how it was run: as §1

Chain of Signal transducer and activator of transcription 3 (Homo sapiens) (P40763 whole entry): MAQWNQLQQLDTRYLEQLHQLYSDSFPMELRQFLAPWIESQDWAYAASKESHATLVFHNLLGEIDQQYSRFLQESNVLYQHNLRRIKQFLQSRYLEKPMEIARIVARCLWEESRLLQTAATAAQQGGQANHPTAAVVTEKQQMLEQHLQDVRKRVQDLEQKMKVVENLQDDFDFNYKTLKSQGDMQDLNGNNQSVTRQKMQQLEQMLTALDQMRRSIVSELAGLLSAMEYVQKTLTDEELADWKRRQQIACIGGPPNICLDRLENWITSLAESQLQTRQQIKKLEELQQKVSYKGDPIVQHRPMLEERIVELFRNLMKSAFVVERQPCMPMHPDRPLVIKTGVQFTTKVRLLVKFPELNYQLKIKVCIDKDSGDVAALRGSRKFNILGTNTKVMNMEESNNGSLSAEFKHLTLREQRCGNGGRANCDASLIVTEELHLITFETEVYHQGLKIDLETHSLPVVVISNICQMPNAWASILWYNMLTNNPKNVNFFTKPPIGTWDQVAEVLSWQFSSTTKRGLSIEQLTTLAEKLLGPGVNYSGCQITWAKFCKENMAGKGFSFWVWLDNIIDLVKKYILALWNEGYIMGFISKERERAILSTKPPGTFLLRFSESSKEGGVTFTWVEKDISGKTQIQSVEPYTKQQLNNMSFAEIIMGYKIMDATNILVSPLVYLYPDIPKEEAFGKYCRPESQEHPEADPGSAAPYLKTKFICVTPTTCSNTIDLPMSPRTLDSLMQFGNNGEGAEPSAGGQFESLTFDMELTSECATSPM

**Q.** `CC(=O)[C@H]1[C@H](O)C[C@@]2(C)[C@@H]3CC=C4[C@@H](C[C@H](O[C@@H]5O[C@H](CO)[C@@H](O)[C@H](O)[C@H]5O)C(=O)C4(C)C)[C@]3(C)C(=O)C[C@]12C` was tested. Which Activity [1] did it give?
**A.** Its Activity is “inactive”.

**Q.** What about the Activity [2] of the same compound?
**A.** Its Activity is “inactive”.

**Q.** And the inhibition [3]?
**A.** Its inhibition is “inactive”.

**Q.** How did the IC50 [4] turn out when `CC(=O)OC(C)(C)/C=C/C(=O)[C@](C)(O)[C@H]1[C@H](O)C[C@@]2(C)[C@@H]3[C@@H](O)C=C4[C@@H](C[C@H](O)C(=O)C4(C)C)[C@]3(C)C(=O)C[C@]12C` [7BETA-HYDROXYCUCURBITACIN B] was run?
**A.** Its IC50 is 3210 nM.

**Q.** And the IC50 [5]?
**A.** Its IC50 is 7590 nM.

**Q.** And the inhibition [3]?
**A.** Its inhibition is “inactive”.

**Q.** How did the Activity [1] turn out when `CC1(C)C(=O)[C@@H](O)C[C@@H]2C1=CC[C@@H]1[C@@]2(C)C(=O)C[C@]2(C)[C@@H]([C@@](C)(O)C(=O)C[C@H](O)C(C)(C)O)[C@H](O)C[C@@]12C` was run?
**A.** Its Activity is “inactive”.

**Q.** What about the Activity [2] of the same compound?
**A.** Its Activity is “inactive”.

**Q.** And the inhibition [3]?
**A.** The inhibition was “inactive”.

**Q.** Which results are given for `CC(=O)OC(C)(C)CCC(=O)[C@](C)(O)[C@H]1[C@H](O)C[C@@]2(C)[C@@H]3CC=C4[C@@H](C[C@H](O)C(=O)C4(C)C)[C@]3(C)C(=O)C[C@]12C`?
**A.** Activity [1]: inactive; Activity [2]: inactive; inhibition [3]: inactive

**Q.** Which results are given for `CC(=O)[C@H]1[C@H](O)C[C@@]2(C)[C@@H]3CC=C4[C@@H](C[C@H](O)C(=O)C4(C)C)[C@]3(C)C(=O)C[C@]12C`?
**A.** Activity [1]: inactive; Activity [2]: inactive; inhibition [3]: inactive

**Q.** With `CC(=O)OC(C)(C)CCC(=O)[C@](C)(O)[C@H]1[C@H](O)C[C@@]2(C)[C@@H]3[C@@H](O)C=C4[C@@H](C[C@H](O)C(=O)C4(C)C)[C@]3(C)C(=O)C[C@]12C` as the compound, how does the Activity [1] read?
**A.** Its Activity is “inactive”.

**Q.** And the Activity [2]?
**A.** Its Activity is “inactive”.

**Q.** What about the inhibition [3] of the same compound?
**A.** Its inhibition is “inactive”.

**Q.** For `C/C(=C\C(O)C[C@](C)(O)[C@H]1[C@H](O)C[C@@]2(C)[C@@H]3CC=C4[C@@H](C[C@H](O)C(=O)C4(C)C)[C@]3(C)C(=O)C[C@]12C)CO` (some centres not stated), which Activity [1] is on record?
**A.** Its Activity is “inactive”.

**Q.** What about the Activity [2] of the same compound?
**A.** The Activity was “inactive”.

**Q.** What about the inhibition [3] of the same compound?
**A.** The inhibition was “inactive”.

**Q.** For `CC(C)(O)/C=C/C(=O)[C@](C)(O)[C@H]1[C@H](O)C[C@@]2(C)[C@@H]3CC=C4[C@@H](C[C@H](O)C(=O)C4(C)C)[C@]3(CO)C(=O)C[C@]12C`, which Activity [1] is on record?
**A.** Its Activity is “inactive”.

**Q.** And the Activity [2]?
**A.** The Activity was “inactive”.

**Q.** And the inhibition [3]?
**A.** The inhibition was “inactive”.

**Q.** `CC(=O)OC(C)(C)/C=C/C(=O)[C@](C)(O)[C@H]1[C@H](O)C[C@@]2(C)[C@@H]3CC=C4[C@H](C[C@H](O)C(=O)C4(C)C)[C@]3(C)C(=O)C[C@]12C` [CUCURBITACIN B] was tested. Which IC50 [4] did it give?
**A.** The IC50 was 10 nM.

**Q.** And the IC50 [5]?
**A.** The IC50 was 8 nM.

**Q.** What does the source list for `CC(C)(O)CCC(=O)[C@](C)(O)[C@H]1[C@H](O)C[C@@]2(C)[C@@H]3CC=C4[C@@H](C[C@H](O)C(=O)C4(C)C)[C@]3(C)C(=O)C[C@]12C`?
**A.** Activity [1]: inactive; Activity [2]: inactive; inhibition [3]: inactive

**Q.** For `CC(=O)OC(C)(C)/C=C/C(=O)[C@](C)(O)[C@H]1[C@H](O)C[C@@]2(C)[C@@H]3CC=C4[C@@H](C[C@H](O)C(=O)C4(C)C)[C@]3(CO)C(=O)C[C@]12C` [CUCURBITACIN A], which IC50 [4] is on record?
**A.** The IC50 was 400 nM.

**Q.** What about the IC50 [5] of the same compound?
**A.** Its IC50 is 300 nM.

**Q.** And the inhibition [3]?
**A.** Its inhibition is “inactive”.

**Q.** `CC(=O)OC(C)(C)CCC(=O)[C@](C)(O)[C@H]1[C@H](O)C[C@@]2(C)[C@@H]3CC=C4[C@@H](CC(=O)[C@H](O)C4(C)C)[C@]3(C)C(=O)C[C@]12C` was tested. Which Activity [1] did it give?
**A.** The Activity was “inactive”.

**Q.** And the Activity [2]?
**A.** Its Activity is “inactive”.

**Q.** What about the inhibition [3] of the same compound?
**A.** Its inhibition is “inactive”.

**Q.** How did the Activity [1] turn out when `CC1(C)C(=O)[C@@H](O)C[C@@H]2C1=CC[C@@H]1[C@@]2(C)C(=O)C[C@]2(C)[C@@H]([C@@](C)(O)C(=O)CC(O)C(C)(C)O)[C@H](O)C[C@@]12C` (some centres not stated) was run?
**A.** The Activity was “inactive”.

**Q.** What about the Activity [2] of the same compound?
**A.** The Activity was “inactive”.

**Q.** And the inhibition [3]?
**A.** Its inhibition is “inactive”.

**Q.** What does the source list for `CC(C)(O)CCC(=O)[C@](C)(O)[C@H]1[C@H](O)C[C@@]2(C)[C@@H]3CC=C4[C@@H](C[C@H](O)C(=O)C4(C)C)[C@]3(CO)C(=O)C[C@]12C`?
**A.** Activity [1]: inactive; Activity [2]: inactive; inhibition [3]: inactive

**Q.** `CC(=O)OC(C)(C)/C=C/C(=O)[C@](C)(O)[C@H]1[C@H](O)C[C@@]2(C)[C@@H]3CC=C4[C@@H](C[C@H](O[C@@H]5O[C@H](CO)[C@@H](O)[C@H](O)[C@H]5O)C(=O)C4(C)C)[C@]3(CO)C(=O)C[C@]12C` was tested. Which Activity [1] did it give?
**A.** The Activity was “inactive”.

**Q.** What about the Activity [2] of the same compound?
**A.** The Activity was “inactive”.

**Q.** What about the inhibition [3] of the same compound?
**A.** Its inhibition is “inactive”.

**Q.** Which Activity [1] does the source give for `CC(=O)OC(C)(C)/C=C/C(=O)[C@](C)(O)[C@H]1[C@H](O)C[C@@]2(C)[C@@H]3CC=C4[C@@H](C[C@H](O[C@@H]5O[C@H](CO)[C@@H](O)[C@H](O)[C@H]5O)C(=O)C4(C)C)[C@]3(C)C(=O)C[C@]12C` here?
**A.** The Activity was “inactive”.

**Q.** What about the Activity [2] of the same compound?
**A.** Its Activity is “inactive”.

**Q.** And the inhibition [3]?
**A.** The inhibition was “inactive”.

**Q.** How did the Activity [1] turn out when `CC(C)(O)/C=C/C(=O)[C@](C)(O)[C@H]1[C@H](O)C[C@@]2(C)[C@@H]3CC=C4[C@@H](C[C@H](O[C@@H]5O[C@H](CO)[C@@H](O)[C@H](O)[C@H]5O)C(=O)C4(C)C)[C@]3(C)C(=O)C[C@]12C` was run?
**A.** Its Activity is “inactive”.

**Q.** And the Activity [2]?
**A.** The Activity was “inactive”.

**Q.** What about the inhibition [3] of the same compound?
**A.** The inhibition was “inactive”.

**Q.** How did the Activity [1] turn out when `C/C(=C\[C@@H]1C[C@](C)(O)[C@H]2[C@@H](C[C@@]3(C)[C@@H]4[C@@H](O)C=C5[C@@H](C[C@H](O)[C@H](O)C5(C)C)[C@]4(C)C(=O)C[C@]23C)O1)CO` was run?
**A.** The Activity was “inactive”.

**Q.** What about the Activity [2] of the same compound?
**A.** The Activity was “inactive”.

**Q.** What about the inhibition [3] of the same compound?
**A.** The inhibition was “inactive”.

**Q.** With `CC(C)(O)CCC(=O)[C@](C)(O)[C@H]1[C@H](O)C[C@@]2(C)[C@@H]3CC=C4[C@@H](CC(=O)[C@H](O)C4(C)C)[C@]3(C)C(=O)C[C@]12C` as the compound, how does the Activity [1] read?
**A.** Its Activity is “inactive”.

**Q.** And the Activity [2]?
**A.** The Activity was “inactive”.

**Q.** What about the inhibition [3] of the same compound?
**A.** Its inhibition is “inactive”.

**Q.** `CC(C)=CCC[C@@H](C)[C@H]1CC[C@@]2(C)[C@@H]3CC=C4[C@H](CCCC4(C)C)[C@H]3C(=O)C[C@]12C` was tested. Which Activity [1] did it give?
**A.** Its Activity is “inactive”.

**Q.** What about the Activity [2] of the same compound?
**A.** Its Activity is “inactive”.

**Q.** What about the inhibition [3] of the same compound?
**A.** Its inhibition is “inactive”.

**Q.** Which Activity [1] does the source give for `C/C(=C\[C@@H]1C[C@](C)(O)[C@H]2[C@@H](C[C@@]3(C)[C@@H]4[C@@H](O)C=C5[C@@H](C[C@H](O[C@@H]6O[C@H](CO)[C@@H](O)[C@H](O)[C@H]6O)[C@H](O)C5(C)C)[C@]4(C)C(=O)C[C@]23C)O1)CO` here?
**A.** The Activity was “inactive”.

**Q.** And the Activity [2]?
**A.** The Activity was “inactive”.

**Q.** And the inhibition [3]?
**A.** The inhibition was “inactive”.
